Assay results as given in ChEMBL document CHEMBL4130522, “Synthesis and Pharmacological Evaluation of Selective Histone Deacetylase 6 Inhibitors in Melanoma Models” (ACS Med Chem Lett, 2017).
Values belong to the molecule of their own block, whether it stands above or below them. The source made the active and inactive calls. No cut-off for these calls is given here.

Columns and labels:
[1] = biological target: T1, Protein deacetylase HDAC6 (Homo sapiens, UniProt Q9UBN7); test: Inhibition of recombinant human full length HDAC6 expressed in baculovirus infected Sf9 insect cells using p53 (379 to 382 residues) derived RHKKAc as substrate preincubated for 5 to 10 mins followed by substrate addition measured after 2 hrs by fluorescence assay
T1 sequence (Q9UBN7 whole entry): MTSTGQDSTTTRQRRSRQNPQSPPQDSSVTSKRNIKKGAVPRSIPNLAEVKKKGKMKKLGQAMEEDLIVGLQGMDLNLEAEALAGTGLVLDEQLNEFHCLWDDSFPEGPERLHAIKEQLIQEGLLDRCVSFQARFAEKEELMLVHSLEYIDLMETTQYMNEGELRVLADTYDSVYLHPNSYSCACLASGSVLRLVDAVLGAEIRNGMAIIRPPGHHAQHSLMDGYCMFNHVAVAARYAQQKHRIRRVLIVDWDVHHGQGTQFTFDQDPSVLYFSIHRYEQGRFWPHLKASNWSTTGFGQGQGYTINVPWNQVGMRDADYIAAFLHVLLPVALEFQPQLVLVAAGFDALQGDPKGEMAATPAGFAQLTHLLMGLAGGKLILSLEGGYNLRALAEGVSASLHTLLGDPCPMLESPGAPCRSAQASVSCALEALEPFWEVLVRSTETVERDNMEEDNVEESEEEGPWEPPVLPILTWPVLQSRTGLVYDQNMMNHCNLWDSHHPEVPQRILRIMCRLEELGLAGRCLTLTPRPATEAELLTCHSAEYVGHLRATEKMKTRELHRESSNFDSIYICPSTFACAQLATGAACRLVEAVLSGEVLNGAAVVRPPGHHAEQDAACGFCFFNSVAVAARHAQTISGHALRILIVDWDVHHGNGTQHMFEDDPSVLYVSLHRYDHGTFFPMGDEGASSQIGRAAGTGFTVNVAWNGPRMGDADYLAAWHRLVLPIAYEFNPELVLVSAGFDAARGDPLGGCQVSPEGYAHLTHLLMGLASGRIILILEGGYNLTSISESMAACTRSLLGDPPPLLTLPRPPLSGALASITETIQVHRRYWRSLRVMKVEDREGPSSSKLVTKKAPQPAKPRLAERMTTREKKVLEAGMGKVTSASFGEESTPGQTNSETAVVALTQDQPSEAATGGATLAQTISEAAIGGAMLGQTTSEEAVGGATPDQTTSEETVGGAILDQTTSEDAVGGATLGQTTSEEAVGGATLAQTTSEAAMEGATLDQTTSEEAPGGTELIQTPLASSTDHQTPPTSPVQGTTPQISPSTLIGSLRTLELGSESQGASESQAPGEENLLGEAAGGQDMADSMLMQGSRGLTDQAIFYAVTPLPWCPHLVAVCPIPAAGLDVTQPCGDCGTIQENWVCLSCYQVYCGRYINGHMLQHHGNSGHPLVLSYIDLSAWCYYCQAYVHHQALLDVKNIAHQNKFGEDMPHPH

Histone deacetylase 1 = Histone deacetylase 1 (Homo sapiens, UniProt Q13547); test: Inhibition of recombinant human full length HDAC1 expressed in baculovirus infected Sf9 insect cells using p53 (379 to 382 residues) derived RHKKAc as substrate preincubated for 5 to 10 mins followed by substrate addition measured after 2 hrs by fluorescence assay
Sequence of Histone deacetylase 1 (Q13547 whole entry, the tested form may be a part): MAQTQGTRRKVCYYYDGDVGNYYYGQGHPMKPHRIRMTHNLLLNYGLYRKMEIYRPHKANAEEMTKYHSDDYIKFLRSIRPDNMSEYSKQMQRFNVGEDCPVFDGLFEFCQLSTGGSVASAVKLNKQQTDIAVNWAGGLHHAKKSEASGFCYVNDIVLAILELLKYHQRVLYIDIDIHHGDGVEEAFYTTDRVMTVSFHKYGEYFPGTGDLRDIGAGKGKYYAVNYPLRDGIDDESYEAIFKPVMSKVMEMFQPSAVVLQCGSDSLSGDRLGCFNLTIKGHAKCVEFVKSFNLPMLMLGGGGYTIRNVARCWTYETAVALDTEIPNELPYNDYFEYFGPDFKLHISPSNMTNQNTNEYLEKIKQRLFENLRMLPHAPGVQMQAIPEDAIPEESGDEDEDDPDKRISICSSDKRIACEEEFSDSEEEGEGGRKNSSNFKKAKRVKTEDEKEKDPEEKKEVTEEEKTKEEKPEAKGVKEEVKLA

[2] = biological target: T2, Protein deacetylase HDAC6 (Mus musculus) (UniProt Q9Z2V5); test: Inhibition of HDAC6 in mouse RAW264.7 cells assessed as decrease in IL-10 production at 3 uM after 24 hrs by ELISA; type: cell-based
T2 sequence (whole entry): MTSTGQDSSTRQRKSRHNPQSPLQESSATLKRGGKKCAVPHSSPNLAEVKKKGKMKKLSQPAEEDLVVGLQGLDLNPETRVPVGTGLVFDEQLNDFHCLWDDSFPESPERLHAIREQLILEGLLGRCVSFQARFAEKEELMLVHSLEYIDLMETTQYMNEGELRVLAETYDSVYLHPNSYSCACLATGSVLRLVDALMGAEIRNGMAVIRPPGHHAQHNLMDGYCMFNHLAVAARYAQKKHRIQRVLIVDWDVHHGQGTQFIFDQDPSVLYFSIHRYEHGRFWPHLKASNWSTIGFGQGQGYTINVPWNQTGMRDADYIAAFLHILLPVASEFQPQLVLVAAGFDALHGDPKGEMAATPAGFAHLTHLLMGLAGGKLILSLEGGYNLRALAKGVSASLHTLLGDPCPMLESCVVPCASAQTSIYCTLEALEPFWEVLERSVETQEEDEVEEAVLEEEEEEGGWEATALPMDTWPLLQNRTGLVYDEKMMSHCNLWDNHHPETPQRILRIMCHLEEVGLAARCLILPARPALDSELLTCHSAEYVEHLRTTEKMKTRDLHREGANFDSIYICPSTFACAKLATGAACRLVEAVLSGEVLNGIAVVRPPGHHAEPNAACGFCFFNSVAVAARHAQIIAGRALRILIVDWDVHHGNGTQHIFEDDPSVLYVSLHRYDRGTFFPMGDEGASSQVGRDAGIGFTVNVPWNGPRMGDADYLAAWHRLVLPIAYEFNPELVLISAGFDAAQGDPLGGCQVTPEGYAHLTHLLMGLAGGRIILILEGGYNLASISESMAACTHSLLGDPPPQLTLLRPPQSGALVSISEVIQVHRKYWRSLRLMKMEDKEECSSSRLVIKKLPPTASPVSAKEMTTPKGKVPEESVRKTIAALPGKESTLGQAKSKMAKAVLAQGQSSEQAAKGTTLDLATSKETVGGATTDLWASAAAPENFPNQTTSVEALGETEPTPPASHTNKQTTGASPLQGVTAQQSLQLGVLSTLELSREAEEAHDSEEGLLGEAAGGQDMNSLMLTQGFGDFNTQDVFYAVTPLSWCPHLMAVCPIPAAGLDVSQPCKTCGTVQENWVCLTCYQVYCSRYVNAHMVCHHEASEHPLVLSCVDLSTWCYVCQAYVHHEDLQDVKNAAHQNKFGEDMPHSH
In short: (§1)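 Cells (primary peritoneal elicited macrophages from C57BL/6 mice, or RAW264.7 murine macrophages) stimulated with LPS 1 µg/mL, with or without 3 µM compound, for 24 h; supernatants collected and IL-10 quantified by ELISA; statistics versus untreated cells.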

[3] = Antitumor activity against mouse B16-F10-luc cells xenografted in C57BL/6 mouse assessed as mouse survival rate at 20 mg/kg, ip administered daily for 22 days (reference value: 40%); type: functional; conditions: 528 h
Mus musculus [4] = test: Antitumor activity against mouse B16-F10-luc cells xenografted in C57BL/6 SCID mouse assessed as tumor growth inhibition at 20 mg/kg, ip administered daily for 20 days; type: functional, organism-based
[5] = biological target: T2, Protein deacetylase HDAC6 (Mus musculus); test: Inhibition of HDAC6 in C57BL/6 mouse primary peritoneal macrophages assessed as decrease in IL-10 production at 3 uM after 24 hrs by ELISA; in short: as §1
[6] = Half life in human liver microsomes at 200 uM in presence of NADPH by LC-MS/MS analysis; type: ADME, microsome
Mus musculus [7] = species: Mus musculus; test: Antiproliferative activity against mouse FcMCL cells at 1 to 15 uM after 48 hrs by MTS assay; type: functional, cell-based
[8] = biological target: T3, Protein deacetylase HDAC6 (Homo sapiens) (UniProt Q9UBN7); test: Inhibition of HDAC6 in human WM795 cells assessed as increase in acetylated alpha-tubulin levels at 0.5 to 8 uM after 24 hrs by Western blot method; type: cell-based
T3 sequence (whole entry): T1 sequence (Q9UBN7 whole entry)
In short: (§2)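 WM795 human melanoma cells were treated for 24 h across a range of concentrations. Protein extracts were run on SDS-PAGE and immunoblotted with antibodies to HDAC6, α-tubulin, acetylated α-tubulin, histone H3 and acetylated H3. A selective HDAC6 inhibitor and a pan-HDAC inhibitor were included on each blot as positive controls. Blots are representative of three independent experiments.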

Homo sapiens = species: Homo sapiens; test: Selectivity ratio of IC50 for recombinant human full length HDAC8 expressed in baculovirus infected Sf9 insect cells to IC50 for recombinant human full length HDAC6 expressed in baculovirus infected Sf9 insect cells
Mus musculus [9] = species: Mus musculus; test: Antiproliferative activity against mouse SM1 cells at 1 to 15 uM after 48 hrs by MTS assay; type: functional, cell-based
[10] = Half life in mouse liver microsomes at 200 uM in presence of NADPH by LC-MS/MS analysis; type: ADME, microsome
B16 [11] = test: Antiproliferative activity against mouse B16 cells at 1 to 15 uM after 48 hrs by MTS assay; type: functional, cell-based
Mus musculus [12] = test: Antitumor activity against mouse B16-F10-luc cells xenografted in C57BL/6 mouse assessed as reduction in tumor volume at 20 mg/kg, ip administered daily for 22 days; type: functional, organism-based
In short: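 C57BL/6 mice implanted subcutaneously with B16-F10-luc WT cells; daily intraperitoneal dosing at 20 mg/kg for 22 days versus vehicle group; tumor volume and survival monitored throughout.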

[13] = biological target: T3, Protein deacetylase HDAC6 (Homo sapiens); test: Inhibition of HDAC6 in human WM795 cells assessed as increase in acetylated histone H3 levels at 0.5 to 8 uM after 24 hrs by Western blot method; type: cell-based; in short: as §2
Mus musculus [14] = species: Mus musculus; test: Antiproliferative activity against mouse FcMCL cells at lower concentration after 48 hrs by MTS assay; type: functional, cell-based
B16 [15] = test: Antiproliferative activity against mouse B16 cells at lower concentration after 48 hrs by MTS assay; type: functional, cell-based
[16] = biological target: T3, Protein deacetylase HDAC6 (Homo sapiens); test: Inhibition of recombinant human full length HDAC6 expressed in baculovirus infected Sf9 insect cells up to 30 uM using p53 (379 to 382 residues) derived RHKKAc as substrate preincubated for 5 to 10 mins followed by substrate addition measured after 2 hrs by fluorescence assay

Compound: CCCCN(Cc1ccc(NC(=O)[C@H](C)N)cc1)C(=O)Nc1ccccc1
IC50 ([1]; sf9): Not Active

Compound: CCCCN(Cc1ccc(C(=O)NO)cc1)C(=O)Nc1ccc2cn[nH]c2c1
inhibition [2]: Active
survival at 20 mg/kg [3]: 100%
TGI (Mus musculus [4]): inactive
inhibition [5]: Active
half-life at 200 µM [6]: 6.8 h
IC50 ([1]; read-out: IC50): 0.0016 µM
Activity (Mus musculus [7]): Active
inhibition [8]: Active
Ratio IC50 (Homo sapiens): > 500
Activity (Mus musculus [9]): Active
half-life at 200 µM [10]: 3.98 h
Activity (B16 [11]): Active
Activity (Mus musculus [12]): Active
inhibition [13]: inactive

Compound: CCCCN(Cc1ccc(C(=O)NO)cc1)C(=O)NCCN1CCCC1
IC50 (Histone deacetylase 1): 14.4 µM
IC50 ([1]; read-out: IC50): 0.074 µM

Compound: CCCCN(Cc1ccc(C(=O)NO)cc1)C(=O)Nc1cccc(N(C)C)c1
IC50 ([1]; read-out: IC50): 0.0017 µM
Activity (Mus musculus [14]): Active
inhibition [8]: Active
Ratio IC50 (Homo sapiens): > 500
Activity (B16 [15]): Active
inhibition [13]: inactive

Compound: CCCCN(Cc1ccc(C(=O)NO)cc1)C(=O)Nc1ncccn1
IC50 ([1]; read-out: IC50): 0.006 µM
Activity (Mus musculus [7]): Active
inhibition [8]: Active
Activity (Mus musculus [9]): Active
Activity (B16 [11]): Active
inhibition [13]: inactive

Compound: CCCCN(Cc1ccc(C(=O)NO)cc1)C(=O)Nc1cc(C)ccn1
IC50 (Histone deacetylase 1): 7.54 µM
IC50 ([1]; read-out: IC50): 0.043 µM

Compound: CCCCN(C(=O)Nc1cccc(N(C)C)c1)c1ccc(C(=O)NO)cc1
IC50 (Histone deacetylase 1): > 30 µM
IC50 ([1]; read-out: IC50): 1.79 µM

Compound: CN1CCc2c(c3ccccc3n2Cc2ccc(C(=O)NO)cc2)C1
Activity (Mus musculus [12]): Active

Now from value to molecule, other results behind:

IC50 (Histone deacetylase 1): > 30 µM
IC50 ([1]; read-out: IC50): 1.02 µM
Compound: CCCCN(Cc1ccc(N(O)C=O)cc1)C(=O)Nc1ccccc1

IC50 (Histone deacetylase 1): 6.13 µM
IC50 ([1]; read-out: IC50): 0.012 µM
Compound: CC(C)CN(Cc1ccc(C(=O)NO)cc1)C(=O)Nc1ccccc1

IC50 (Histone deacetylase 1): 2.91 µM
IC50 ([1]; read-out: IC50): 0.00087 µM
Compound: O=C(NO)c1ccc(CN(CCCCO)C(=O)Nc2ccccc2)cc1
Ratio IC50 (Homo sapiens): > 500

inhibition [8]: Active
inhibition [13]: inactive
Compound: CCCCN(Cc1ccc(C(=O)NO)cc1)C(=O)Nc1ccccc1

IC50 ([1]; sf9): Not Active
Compound: CCCCN(Cc1ccc(/C(N)=N/O)cc1)C(=O)Nc1ccccc1

inhibition [16]: inactive
IC50 ([1]; sf9): Not Active
Compound: O=C(O)c1ccc(CN(CCCCO)C(=O)Nc2ccccc2)cc1

IC50 ([1]; sf9): Not Active
Compound: CCCCN(Cc1ccc(NC(=O)CN)cc1)C(=O)Nc1ccccc1
